Sampled rows, rich in hits. Any-hit rate of the full collection: about 1.9%.
PLC-beta3 inh – PLC-beta3 (human) inhibition, primary screen | 370,000 tested, 0.18% active | inhibition, % at 12.2 µM | Purified PLC-beta3, fluorogenic substrate, fluorescence | Q01970; in the data active = inhibition above about 11%;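 note: 0% = median of compound wells on plate and 100% = full blocker control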
ARFGAP1 inh – inhibitors of rat ARFGAP1; Q62848; Arfgap1-stimulated ARF1 GTP hydrolysis, GDP FP detection; inhibition, % at 16.5 µM; 360,000 tested, 0.26% active;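 active = inhibition above a per-plate limit, mean inhibition of low control wells plus 3 SD, cut at about 25% in these data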;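 note: 0% = DMSO wells with enzyme and 100% = wells lacking Arfgap1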
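System: truncated rat Arfgap1 GAP domain / Benchmarks: high control wells lacking Arfgap1, low control full reaction with DMSO / Times: compound-enzyme preincubation 20 min, reaction 120 min, detection 60 min, 25 °C / Repeats: one replicate per compound / Also added: human ARF1(Δ1-17)-GTP substrate / Measured by: Tracer-displacement fluorescence polarization with EDTA stop, 620/688 nm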
HGIII-sPLA2 inh – Blocks human group III sPLA2 activity; Q9NZ20; QFRET BODIPY PC-A2 liposome hydrolysis, fluorescence; inhibition, % at 12.2 µM; 370,000 tested, 0.56% active;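 active = inhibition above mean plus 3 SD of compounds lying within the high and low control bounds, cut at about 19% in these data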;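 note: 0% = median of test compound wells and 100% = no enzyme DMSO wells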
Target sequence (Q9NZ20 whole entry, looked up): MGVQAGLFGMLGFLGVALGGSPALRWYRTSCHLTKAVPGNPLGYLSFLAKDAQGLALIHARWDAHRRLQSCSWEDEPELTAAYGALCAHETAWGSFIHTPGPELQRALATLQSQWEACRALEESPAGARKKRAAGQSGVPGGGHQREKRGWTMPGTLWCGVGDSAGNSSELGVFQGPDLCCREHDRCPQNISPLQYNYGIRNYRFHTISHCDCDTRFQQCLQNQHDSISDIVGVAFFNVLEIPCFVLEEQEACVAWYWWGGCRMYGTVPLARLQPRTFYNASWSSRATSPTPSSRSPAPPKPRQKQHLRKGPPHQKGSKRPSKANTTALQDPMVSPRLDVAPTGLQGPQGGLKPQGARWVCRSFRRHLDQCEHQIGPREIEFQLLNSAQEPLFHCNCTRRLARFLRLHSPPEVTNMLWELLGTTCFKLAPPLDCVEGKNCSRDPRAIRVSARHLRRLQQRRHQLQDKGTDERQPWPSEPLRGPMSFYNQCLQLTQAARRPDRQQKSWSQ
ASAP1 GAP inh – ASAP1 ArfGAP inhibition; 360,000 tested, 0.19% active; Q9ULH1; ASAP1-stimulated ARF1 GTP hydrolysis, GDP FP detection; AID 624377; inhibition, % at 16.5 µM; in the data active = inhibition above about 25%;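 note: 0% = vehicle with enzyme and substrate and 100% = no enzyme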
PLCg1 inh – blocks human PLC-gamma1 enzyme activity | P19174 | purified PLC-gamma1, fluorogenic substrate, fluorescence | inhibition, % at 12.2 µM | 370,000 tested, 0.84% active | AID 720700; in the data active = inhibition above about 9.5%
ASAP1 inh confirm – ASAP1 inhibition confirmed. shares compounds with ASAP1 GAP inh. ASAP1-stimulated Arf1 GTPase, GDP fluorescence polarization. inhibition, % at 16.5 µM. 620 tested, 37% active. AID 624431;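 active = mean inhibition over triplicates exceeds the hit threshold derived for the earlier primary screening run, cut at about 25% in these data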
* marks the source's active call; other numbers are inactive results; x = not tested or not shown.

SMILES | PLC-beta3 inh | ARFGAP1 inh | HGIII-sPLA2 inh | ASAP1 GAP inh | PLCg1 inh | ASAP1 inh confirm
CN1CCN(NC(=O)/C=C/c2cccc(Cl)c2)CC1 | -8 | 7 | 5 | 11 | 1 | x
O=C(N/N=C/c1ccccc1)c1ccc2c(c1)OCO2 | -13 | 7 | 11 | -10 | 1 | x
COCc1cn(-c2ccc3c(c2)[C@@]2(CC(=O)N(C)C2c2ccccc2)C(=O)N3CC(C)C)nn1 (stereo not given in full) | 2 | x | 4 | x | 1 | x
O=C(C(=O)N1CCN(S(=O)(=O)c2cccc3ccccc23)CC1)c1cccc(C(F)(F)F)c1 | 3 | 2 | -12 | -2 | 1 | x
Cc1nc2ccccc2nc1N1CCCC1 | -6 | 6 | 1 | 31* | -1 | 3
O=C1C=C(Nc2cccnc2)c2ccccc2C1=O | -1 | -7 | -2 | 26* | 4 | 12
COc1ccc(CCn2c(C)c(C(C)=O)c3cc(OC(=O)c4ccco4)ccc32)cc1OC | -4 | -8 | -2 | 25* | -4 | 6
O=C(Nc1c2c(nn1-c1ccc(F)cc1)CS(=O)C2)c1ccco1 (stereo not given) | -12 | 13 | 5 | 9 | 1 | x
Cc1nn(-c2cc(C(F)(F)F)ccn2)c(=O)o1 | -2 | 5 | 4 | -5 | 1 | x
O=C(CC1CCCC1)Nc1cc(S(=O)(=O)N2CCOCC2)ccc1O | 0 | -6 | -5 | -7 | -1 | x
CC(C)CN1C(=O)[C@@]2(CC(=O)N(C)C2c2ccccc2)c2cc(-n3cc(CCCC#N)nn3)ccc21 (stereo not given in full) | 1 | x | -6 | x | 2 | x
Nc1c(S(=O)(=O)c2cccs2)c2nc3ccccc3nc2n1Cc1ccccc1 | -300 | 16 | -18 | 26* | -201 | 8
COc1ccc(C(=O)CSc2nc(=O)n(Cc3cccnc3)c3c2CCC3)cc1 | -11 | 13 | -2 | 26* | -6 | 2
O=C1C(Nc2ccccc2)=C(N2CCCCC2)C(=O)c2ccccc21 | 2 | 10 | 3 | 30* | 0 | 17
C[C@H]1CCC[C@@]2(O[C@H](CCO)C[C@H](O)[C@H]2O)O1 | 1 | 6 | 12 | 12 | 3 | x
CCC(c1nnnn1-c1ccc2c(c1)OCCO2)N1CCN(C)CC1 (stereo not given) | 3 | 11 | -1 | 5 | 1 | x
COc1ccc(C(=O)N/N=C/c2cn[nH]c2-c2ccc(OC)cc2OC)cc1 | -8 | 4 | -2 | 29* | -9 | 19
O=C(CCn1nc(-c2ccc(Cl)cc2)c2ccccc2c1=O)Nc1cccnc1 | -2 | -14 | -8 | 13 | 2 | x
COC(=O)C1=C(C)N(C)C(=NCc2cc(OC)c(OC)c(OC)c2)NC1c1cccc(C(F)(F)F)c1 (stereo not given) | -3 | 8 | -18 | -14 | 3 | x
COC(=O)c1ccccc1-c1ccc(C(c2c(C)[nH][nH]c2=O)c2c(C)[nH][nH]c2=O)o1 | 1 | 21 | -11 | 31* | 6 | 0
COc1ccc(Cl)cc1NC(=O)c1nnn(CC(=O)Nc2ccc(OC)c(OC)c2)c1N | -3 | 0 | -1 | -7 | -1 | x
CN1CCN(C(=O)CCCN2C(=O)/C(=C/c3ccccc3)SC2=S)CC1 | -8 | 9 | -6 | -14 | 0 | x
CC(C)(C)c1nc(N2CCN(C(=O)c3ccco3)CC2)c2nnn(Cc3ccccc3)c2n1 | -15 | 14 | -11 | 49* | -14 | 3
O=C(CN1CCOCC1)Nc1cccc(S(=O)(=O)N2CCCCCC2)c1 | 2 | 5 | 2 | 27* | 7 | 4
COC(=O)[C@]12CCCCC=C1N(Cc1ccc(OC)cc1)C(=O)[C@@H]2CC(=O)NCC12CC3CC(CC(C3)C1)C2 | 5 | x | -14 | x | 6 | x
CC1(C)Cc2c(c(-c3ccco3)nc3sc4c(NCCO)ncnc4c23)CO1 | -223 | -7 | -15 | 30* | -192 | 1
COC1=C(Br)C(=O)c2nc(C)ccc2C1=O | -1 | 5 | 4 | 27* | 15* | 4
Cc1nnc(-c2cccc(Br)c2)c2cn(-c3cccc(Br)c3)nc12 | -1 | 14 | -9 | 27* | -3 | 20
O=C(Nc1c(-c2ccc3c(c2)OCO3)[nH][nH]c1=O)c1ccccc1 | -24 | 15 | 4 | 30* | -17 | 11
COc1ccc2cc(C(=O)Nc3ccc(O)cc3)sc(=O)c2c1OC | 6 | 21 | -2 | 7 | 3 | x
